Measurements as given in the EternaBench riboswitch data.

Tested on: MS2 coat protein
Test: apparent Kd, MS2 coat protein; higher = weaker binding; RNA-MaP array
Method in brief: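 Apparent Kd was taken as the median of binding curves fitted cluster by cluster. The designed RNAs were made by transcription of sequenced DNA templates on an Illumina sequencing chip and exposed to fluorescently labeled MS2 coat protein (1.5 nM to 3 μM) at room temperature, with or without input ligand, for 0.8–1.5 h at the lowest and 10–20 min at the highest concentrations. Any design measured on fewer than 10 clusters was left out.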

[1] = designed as: OFF switch for flavin mononucleotide, no ligand
[2] = ligand present: flavin mononucleotide, designed as: OFF switch for flavin mononucleotide
[3] = designed as: ON switch for flavin mononucleotide, no ligand
[4] = ligand present: flavin mononucleotide, designed as: ON switch for flavin mononucleotide
[5] = designed as: ON switch for theophylline, no ligand
[6] = ligand present: theophylline, designed as: ON switch for theophylline

Sequence | apparent Kd [1] | apparent Kd [2] | apparent Kd [3] | apparent Kd [4] | other results
GACAGUUUAUAGGAUAUCGACUCGACUGGGCAUCGAGAAGGAUAAACAUGAGGAUCACCCAUGUGUGGUAGGAA | 39.2 nM | 125 nM |  |  | 
CUAACUCGUGUUAGGAUAUGGUAAGGGCUAGCCACCCAGAAGGAACAUGAGGAUCACCCAUGUCGACAGUCCCG | 17.8 nM | 49.1 nM |  |  | 
GACCAACAUGAGGAUCACCCAUGUCGAGUUGGAAGUUUUACGAGAAGGAUCCUCCUGCCGAGCGGAUAGGAUAUCGAAACGGAC | 11.5 nM | 8.93 nM |  |  | 
AACCUACAUGAGGAUCACCCAUGUGAGGAUAUUGCGGUUCUUAGCAUGAGAACCAUACCAAGAAGGCACAGGGC | 7.53 nM | 23.2 nM |  |  | 
UAAAUCGAAGGAUAUACAUGUACAAGUAUCCGUCAAAGAGCACAUGAGGAUCACCCAUGUAGAAGGUCGACUAA | 19.2 nM | 57.6 nM |  |  | 
AAUCUCUCUGCAGGAUAUGGUCGCUGAGCUACUCCAGAAGGGCAGUGAGUAAGAUCGUCAGACAUGAGGAUCACCCAUGUAUUU | 35.8 nM | 30.9 nM |  |  | 
ACAUGAGGAUCACCCAUGUGCCUCGAUAGGUAACUGAGACCCAGAAGGCCAGCGCGUUGCGCCUUGGAGGAUAUGGCAAACAAG |  |  | 34.5 nM | 19.7 nM | 
UACCGAGGGACAGGAUAUUGAGCAUGCCUCGCCCAAGAAGGGUCUUCUGGAGUGACUUAUAACAUGAGGAUCACCCAUGUGAUC | 410 nM | 262 nM |  |  | 
AAAUGUGUAUAGGAUAUCUUGACCCACGCAUUCAGAGAAGGAUACACAUGAGGAUCACCCAUGUUGAGACGGAA | 15.5 nM | 43.9 nM |  |  | 
UGACCAUGCGAGAAGGCGUACAUGAGGAUCACCCAUGUUCGUAGAACAAUCGGGUAAGCAUGGCACGAGGAUAUCGCCAAUGCC | 23.1 nM | 93.6 nM |  |  | 
GGACUACAUGAGGAUCACCCAUGUUUUUAAGACACAGGAUAUGAUCACCGCGGACAUGUAUCAGAAGGGUGUACAU |  |  | 21.8 nM | 10.1 nM | 
GGGACCGCAGCGUCAUACAUGAGGAUCACCCAUGUUUUACUAAGAAGGAUUAGGAAAGUAAGCUAAUAGGAUAUUACAAGGACA | 22.4 nM | 15.6 nM |  |  | 
CGUUCCAGGGAGAAGGGCUACAAGAUCUUUCCAGCAGGAUAUCCCAACAUGAGGAUCACCCAUGUAGUCGUGUUAUUGGCUAUA |  |  | 243 nM | 86.4 nM | 
GACGGCUCUAAGGAGGAUAUGGGAAUCAGCACAUGAGGAUCACCCAUGUAAAUGCCUCGGCUGAACCAGAAGGCCUUGGUCAGGAC |  |  | 380 nM | 269 nM | 
AAACGAGAGACAGAUACCAGCGCAGGAACGGAGUAUGGUGACAUGAGGAUCACCCAUGUGCGCCCUUGGCAGCUGAGCCGUAUUG |  |  |  |  | apparent Kd (designed as: OFF switch for theophylline, no ligand): 27.9 nM; apparent Kd (ligand present: theophylline, designed as: OFF switch for theophylline): 171 nM
CUCCCUCAGUCAGGAUAUGUGUCUUCCCAACAGGACAUGAGGAUCACCCAUGUCGCAAGCAUGGGACAGAAGGGACAUGGAGCC | 23.8 nM | 19.6 nM |  |  | 
UUAUAAGCACCUGAUACCAGUAUGAACCCGUACAUGAGGAUCACCCAUGUUAAUUUCUAUUACCCUUGGCAGCAGCCUUUUUCCU |  |  |  |  | apparent Kd [5]: 19.4 nM; apparent Kd [6]: 17.6 nM
AGCAUGGUUGGAGGAUAUUCCGCCGUAGUGCUGAAUCCCGGACAUGAGGAUCACCCAUGUGAGCGGAAGAAGGCCAAGUUGUCC | 15.5 nM | 63.2 nM |  |  | 
CCGAACAUGAGGAUCACCCAUGUAUCCGAGCGAGGACCGGUACGGCCGCCACUCGAACUGCACCGGAAAAGGGAAACACCGAUCC |  |  |  |  | apparent Kd (designed as: ON switch for tryptophan, no ligand): 56.2 nM; apparent Kd (ligand present: tryptophan, designed as: ON switch for tryptophan): 61.8 nM
CCAACAACGGAGAAGGCGUGACUGGUUUCACAGACAGUGUGGCACAUGAGGAUCACCCAUGUGAACGAGGAUAUCCGUGUGCGA |  |  | 11.6 nM | 7.4 nM | 
UCGUAGAUAGUAGGAUAUAAGGCCCUAGAGCAUUUAGAAGGACUUUUGAGACUAACAUGAGGAUCACCCAUGUUUCGCACAUGG |  |  | 297 nM | 171 nM | 
UAACUGGACCAGAAGGGAGCGCGUCGCGCAUCAACAUACAUGAGGAUCACCCAUGUUCGAGAGUCUCAGGAUAUGGCCGGUAUA |  |  | 9.92 nM | 7.91 nM | 
AGCCCUCAAUCAGGAUAUGUGUGCAUCUAUUGACUUCUAACUAGACAUGAGGAUCACCCAUGUGAACAGAAGGGAUUGUAAUCA | 19.9 nM | 19.6 nM |  |  | 
GACUAACAUGAGGAUCACCCAUGUGAAGAUACCAGUAAUUUCACCUACCCUUGGCAGCUUUUUUUGAACGGCCUGAAUGCCUUGU |  |  |  |  | apparent Kd [5]: 11.3 nM; apparent Kd [6]: 17.1 nM
AAAACAUGAGGAUCACCCAUGUCCAAAUAAAUACACGGAACUAGAAGGGAAAAUCGAAAUUAAUAUCAGGAUAUAGGCAAAGCA |  |  | 53 nM | 42.2 nM | 
AGUUAGCCUGAUGAGGAUAUACACGCCCGGACAUGAGGAUCACCCAUGUUAACAAGUUAGCUAUUGUAGAAGGCAUCGAGGUGAUG |  |  | 44.8 nM | 33.5 nM | 
CGUCACCUAAAAGGAUAUCUACAAUACAGGAUUGCGUCUCACAUGAGGAUCACCCAUGUGUGUCCAGAGAAGGUUUCGGCACGU | 8.55 nM | 8.34 nM |  |  | 
